Measured values published in article PMC2795045 (Chemico-biological interactions, 2010).
Read-outs that look alike come from different tables or passages of the source.

Assays:
CYP1A1 = CYP1A1 mRNA induction in Hepa1c1c7 cells by quantitative RT-PCR; format: cell-based, mouse; settings: mouse, EC50 for CYP1A1 mRNA induction, 3 hours exposure, qRT-PCR, ± SE
Hepa1c1c7 cells [1] = experiment: as above; format: cell-based, mouse; settings: read-out: EC50 for CYP1A1 mRNA induction, 3 hours exposure, qRT-PCR, ± SE
CYP1A6 (Xl.1692) mRNA [2] = experiment: Affymetrix expression microarray of XLK-WG cells; format: cell-based, Xenopus laevis; settings: Xenopus laevis
CYP1A7 (Xl.1220) mRNA [3] = experiment: Affymetrix expression microarray of XLK-WG cells; format: cell-based, Xenopus laevis; settings: Xenopus laevis
XLK-WG cells [4] = experiment: Affymetrix expression microarray of XLK-WG cells; format: cell-based, Xenopus laevis; settings: for Genes altered ≥ 2-fold: Induced / Genes altered ≥ 2-fold: Repressed / Genes altered (p ≤ 0.01): Induced / Genes altered (p ≤ 0.01): Repressed: 3 hours, number of genes; for Genes altered (p ≤ 0.01): Induced / Genes altered (p ≤ 0.01): Repressed: no two-fold cutoff; for fold induction at 0.1 µM: Xenopus laevis, 3 h
XLK-WG cells [5] = experiment: CYP1A6/CYP1A7 mRNA induction in XLK-WG cells by quantitative RT-PCR; format: cell-based, Xenopus laevis
CYP1A [6] = experiment: CYP1A activity; format: cell-based, Xenopus laevis; settings: Xenopus laevis
XLK-WG cells [7] = experiment: CYP1A activity; format: cell-based, Xenopus laevis; settings: XLK-WG cells, at the concentration of maximum response
CYP1A6 (Xl.1692) mRNA [8] = experiment: qRT-PCR of selected altered transcripts in XLK-WG cells; format: cell-based, Xenopus laevis; settings: Xenopus laevis
CYP1A7 (Xl.1220) mRNA [9] = experiment: as above; format: cell-based, Xenopus laevis; settings: Xenopus laevis
XLK-WG cells [10] = experiment: as above; format: cell-based, Xenopus laevis; settings: XLK-WG cells, relative to vehicle-treated control; for Xl.14954 (similar to voltage-gated potassium channel subunit MiRP4.1) fold induction, qRT-PCR: table row r10; for Xl.14954 fold induction, qRT-PCR: table row r16
Hepa1c1c7 cells [11] = experiment: CYP1A activity; format: cell-based, mouse; settings: for maximum EROD activity in Hepa1c1c7 cells relative to XLK-WG cells / maximum EROD activity induced: 3 hour treatment; for maximum EROD activity induced: ± SE
XLK-WG cells [12] = experiment: Semi-quantitative RT-PCR of AHR pathway transcripts in XLK-WG cells; format: cell-based, Xenopus laevis; settings: 100 nM TCDD, 24 hours
In short: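 XLK-WG cells were kept in the dark at 29 °C and 5% CO2 in RPMI-1640 with 20% FBS, then grown to near confluence. They were exposed for 24 h to 100 nM TCDD or DMSO vehicle (0.25% final). Total RNA was column-extracted, and RT-PCR covered CYP1A6, CYP1A7, AHR1α, AHR1β, ARNT1 and ARNT2. Cycling was 95 °C/1 min; 43 cycles of […], 50 °C/30 sec, 72 °C/60 sec; then 72 °C/7 min. A no-RT control was included.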

CYP1A [13] = experiment: CYP1A activity; format: cell-based, mouse; settings: mouse
[14] = read-out: Hypothetical protein MCG81225 (similar to Zn-finger protein 410; Xl.16594) fold induction, Microarray

SMILES: O=Cc1c2[nH]c3ccccc3c2cc2[nH]c3ccccc3c12 [FICZ, 6-formylindolo[3,2-b]carbazole]
- EC50 (CYP1A1): ~0.06 nM
- EC50 (Hepa1c1c7 cells [1]): 0.07 ± 0.02 nM
- fold induction at 0.1 µM (CYP1A6 (Xl.1692) mRNA [2]): 2.1
- fold induction at 0.1 µM (CYP1A7 (Xl.1220) mRNA [3]): 16.1
- number of transcripts with altered expression in excess of TCDD (XLK-WG cells [4]; XLK-WG cells, 100 nM): 105
- Genes altered ≥ 2-fold: Induced (XLK-WG cells [4]; XLK-WG cells, 100 nM): 24
- Genes altered ≥ 2-fold: Repressed (XLK-WG cells [4]; XLK-WG cells, 100 nM): 2
- Genes altered (p ≤ 0.01): Induced (XLK-WG cells [4]; XLK-WG cells, 100 nM): 113
- Genes altered (p ≤ 0.01): Repressed (XLK-WG cells [4]; XLK-WG cells, 100 nM): 35
- fold induction at 0.1 µM (XLK-WG cells [4]; [14]): 1.3
- fold induction at 0.1 µM (XLK-WG cells [4]; read-out: KCNE5.1: voltage-gated potassium channel subunit MiRP4.1 (Xl.16370) fold induction, Microarray): 2
- fold induction at 0.1 µM (XLK-WG cells [4]; read-out: MGC52735:similar to gap-jct protein alpha-7 (Xl.3337) fold induction, Microarray): 5.2
- fold induction at 0.1 µM (XLK-WG cells [4]; read-out: MGC85390 (Xl.23887; similar to RAB 40B, RAS oncogene family) fold induction, Microarray): 2.1
- fold induction at 0.1 µM (XLK-WG cells [4]; read-out: Peripheral Myelin protein 22 (Xl.11939/Xl.14729) fold induction, Microarray): 2.2
- fold induction at 0.1 µM (XLK-WG cells [4]; read-out: SYNE 1 (Xl. 14119) fold induction, Microarray): 6.7
- fold induction at 0.1 µM (XLK-WG cells [4]; read-out: Xl.13754 (similar to C219-reactive peptide) fold induction, Microarray): 3.1
- fold induction at 0.1 µM (XLK-WG cells [4]; read-out: Xl.14584 (similar to gastrula-specific protein kinase) fold induction, Microarray): 2.9
- fold induction at 0.1 µM (XLK-WG cells [4]; read-out: Xl.14954 (similar to voltage-gated potassium channel subunit MiRP4.1) fold induction, Microarray): 3.1
- fold induction at 0.1 µM (XLK-WG cells [4]; read-out: Xl.14954 fold induction, Microarray): 2.1
- fold induction at 0.1 µM (XLK-WG cells [4]; read-out: Xl.25142 fold induction, Microarray): 2.1
- fold induction at 0.1 µM (XLK-WG cells [4]; read-out: Xl.7783 fold induction, Microarray): 5.9
- CYP1A6/7 mRNA quantities after 3 hours exposure relative to 24 hours exposure (XLK-WG cells [5]): up to 5 fold
- CYP1A7 mRNA induction after 3 hours relative to after 24 hours (XLK-WG cells [5]; highest dosage of FICZ): 5 fold
- EC50 (CYP1A [6]; EC50 of induced CYP1A activity (EROD), XLK-WG cells, 3 hour exposure, ± SE): 0.56 ± 0.15 nM
- rise of induced CYP1A activity with 24 hours versus 3 hour exposure (XLK-WG cells [7]): more than 20 fold
- fold induction (CYP1A6 (Xl.1692) mRNA [8]): 455
- fold induction (CYP1A7 (Xl.1220) mRNA [9]): 412
- Hyaluronidase 2 (Xl.6247/Xl.16152) fold induction, qRT-PCR (XLK-WG cells [10]): 2.7 fold
- Hypothetical protein MCG81225 (similar to Zn-finger protein 410; Xl.16594) fold induction, qRT-PCR (XLK-WG cells [10]): 3.5 fold
- KCNE5.1: voltage-gated potassium channel subunit MiRP4.1 (Xl.16370) fold induction, qRT-PCR (XLK-WG cells [10]): 1.6 fold
- MGC52735:similar to gap-jct protein alpha-7 (Xl.3337) fold induction, qRT-PCR (XLK-WG cells [10]): 304 fold
- Peripheral Myelin protein 22 (Xl.11939/Xl.14729) fold induction, qRT-PCR (XLK-WG cells [10]): 1.0 fold
- SYNE 1 (Xl. 14119) fold induction, qRT-PCR (XLK-WG cells [10]): 106 fold
- Xl.13754 (similar to C219-reactive peptide) fold induction, qRT-PCR (XLK-WG cells [10]): 4.6 fold
- Xl.14584 (similar to gastrula-specific protein kinase) fold induction, qRT-PCR (XLK-WG cells [10]): 10.6 fold
- Xl.25142 fold induction, qRT-PCR (XLK-WG cells [10]): 1.8 fold
- Xl.7783 fold induction, qRT-PCR (XLK-WG cells [10]): 4.3 fold
- Xl.14954 (similar to voltage-gated potassium channel subunit MiRP4.1) fold induction, qRT-PCR (XLK-WG cells [10]): 9.5 fold
- Xl.14954 fold induction, qRT-PCR (XLK-WG cells [10]): 1.9 fold
- maximum EROD activity in Hepa1c1c7 cells relative to XLK-WG cells (Hepa1c1c7 cells [11]): ~ 20 fold
- EROD EC50 after 24 hours relative to EC50 after 3 hours (Hepa1c1c7 cells [11]; Hepa1c1c7 cells): ~ 50 fold
- maximum EROD activity induced (Hepa1c1c7 cells [11]; Hepa1c1c7 cells): 8.83 ± 2.72 pmol • mg protein^−1 • min^−1

SMILES: Clc1cc2c(cc1Cl)Oc1cc(Cl)c(Cl)cc1O2 [TCDD, 2,3,7,8-tetrachlorodibenzo-p-dioxin]
- EC50 at 3 h (CYP1A1): ~0.06 nM
- EC50 (Hepa1c1c7 cells [1]): 0.05 ± 0.02 nM
- CYP1A6 and CYP1A7 mRNA expression, semi-quantitative RT-PCR (XLK-WG cells [12]): up regulation of CYP1A6 and CYP1A7 mRNAs
- fold induction at 3 h, 0.1 µM (CYP1A6 (Xl.1692) mRNA [2]): 1.7
- fold induction at 3 h, 0.1 µM (CYP1A7 (Xl.1220) mRNA [3]): 6.7
- Genes altered ≥ 2-fold: Induced (XLK-WG cells [4]; XLK-WG cells, 100 nM): 3
- Genes altered ≥ 2-fold: Repressed (XLK-WG cells [4]; XLK-WG cells, 100 nM): 1
- Genes altered (p ≤ 0.01): Induced (XLK-WG cells [4]; XLK-WG cells, 100 nM): 31
- Genes altered (p ≤ 0.01): Repressed (XLK-WG cells [4]; XLK-WG cells, 100 nM): 12
- fold induction at 0.1 µM (XLK-WG cells [4]; [14]): 1.3
- EC50 at 3 h (CYP1A [6]): 10.5 ± 3.17 nM
- EC50 at 24 h (CYP1A [6]): ≥ 95 nM
- rise of induced CYP1A activity with 24 hours versus 3 hour exposure (XLK-WG cells [7]): more than 20 fold
- fold induction at 3 h, 100 nM (CYP1A6 (Xl.1692) mRNA [8]): 427
- fold induction at 3 h, 100 nM (CYP1A7 (Xl.1220) mRNA [9]): 320
- Hyaluronidase 2 (Xl.6247/Xl.16152) fold induction, qRT-PCR (XLK-WG cells [10]): 1.6 fold
- Hypothetical protein MCG81225 (similar to Zn-finger protein 410; Xl.16594) fold induction, qRT-PCR (XLK-WG cells [10]): 3.2 fold
- KCNE5.1: voltage-gated potassium channel subunit MiRP4.1 (Xl.16370) fold induction, qRT-PCR (XLK-WG cells [10]): 2.0 fold
- MGC52735:similar to gap-jct protein alpha-7 (Xl.3337) fold induction, qRT-PCR (XLK-WG cells [10]): 69.1 fold
- MGC85390 (Xl.23887; similar to RAB 40B, RAS oncogene family) fold induction, qRT-PCR (XLK-WG cells [10]): 2.0 fold
- Peripheral Myelin protein 22 (Xl.11939/Xl.14729) fold induction, qRT-PCR (XLK-WG cells [10]): 1.1 fold
- SYNE 1 (Xl. 14119) fold induction, qRT-PCR (XLK-WG cells [10]): 8.4 fold
- Xl.13754 (similar to C219-reactive peptide) fold induction, qRT-PCR (XLK-WG cells [10]): 2.2 fold
- Xl.14584 (similar to gastrula-specific protein kinase) fold induction, qRT-PCR (XLK-WG cells [10]): 10.1 fold
- Xl.25142 fold induction, qRT-PCR (XLK-WG cells [10]): 0.9 fold
- Xl.7783 fold induction, qRT-PCR (XLK-WG cells [10]): 2.0 fold
- Xl.14954 (similar to voltage-gated potassium channel subunit MiRP4.1) fold induction, qRT-PCR (XLK-WG cells [10]): 6.6 fold
- Xl.14954 fold induction, qRT-PCR (XLK-WG cells [10]): 3.0 fold
- EC50 at 3 h (CYP1A [13]): 0.03 ± 0.01 nM
- EC50 at 24 h (CYP1A [13]): 0.01 ± 0.002 nM
- maximum EROD activity in Hepa1c1c7 cells relative to XLK-WG cells (Hepa1c1c7 cells [11]): ~ 40 fold
- maximum EROD activity induced (Hepa1c1c7 cells [11]; Hepa1c1c7 cells): 13.41 ± 4.61 pmol • mg protein^−1 • min^−1
